Among the data in ChEMBL document CHEMBL1142313, “Parallel synthesis of a series of potentially brain penetrant aminoalkyl benzoimidazoles” (Bioorg Med Chem, 2008) are EC50 and Activity values, retold here.

Holding throughout (format): functional, cell-based
Assay [1] has as its target Neuronal acetylcholine receptor subunit alpha-7 (Rattus norvegicus, UniProt Q05941). The assay can be described thus: Agonist activity at rat alpha-7 nAChR expressed in GH4C1-F7 cells assessed as effect on calcium influx by FLIPR.
Assay [2] has as its target Neuronal acetylcholine receptor subunit alpha-7 (Rattus norvegicus) (UniProt Q05941). Briefly: Agonist activity at rat alpha-7 nAChR expressed in GH4C1-F7 cells assessed as effect on calcium influx at 5 uM by FLIPR relative to nicotine. In outline: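 GH4C1-F7 cells stably expressing rat alpha7 nAChR were seeded at 100,000/well on poly-D-lysine plates and loaded with Fluo-4 (with pluronic acid and probenecid) for 30 min at 37 °C.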

Assay [3] shares this target. The assay can be described thus: Reversal of agonist activity at rat alpha-7 nAChR expressed in GH4C1-F7 cells assessed as effect on calcium influx at 10 uM in presence of methyllycaconitine by FLIPR. In outline:
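GH4C1-F7 rat alpha7-nAChR cells loaded with Fluo-4/probenecid at 37 °C for 30 min, then washed in HBSS-20 mM Hepes with 2.5 mM probenecid, with or without MLA 1 µM. Compound added and Ca2+ fluorescence read by FLIPR, every second for 1 min then every 30 s for 10 min. Peak height taken as max-min. A signal lost in the presence of MLA marks alpha7 selectivity.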

Active and inactive are the calls of the source. The calls are words filed in the database; no cut-off is given here. Bounds are passed on as bounds.

Chain of Neuronal acetylcholine receptor subunit alpha-7 (Q05941 whole entry): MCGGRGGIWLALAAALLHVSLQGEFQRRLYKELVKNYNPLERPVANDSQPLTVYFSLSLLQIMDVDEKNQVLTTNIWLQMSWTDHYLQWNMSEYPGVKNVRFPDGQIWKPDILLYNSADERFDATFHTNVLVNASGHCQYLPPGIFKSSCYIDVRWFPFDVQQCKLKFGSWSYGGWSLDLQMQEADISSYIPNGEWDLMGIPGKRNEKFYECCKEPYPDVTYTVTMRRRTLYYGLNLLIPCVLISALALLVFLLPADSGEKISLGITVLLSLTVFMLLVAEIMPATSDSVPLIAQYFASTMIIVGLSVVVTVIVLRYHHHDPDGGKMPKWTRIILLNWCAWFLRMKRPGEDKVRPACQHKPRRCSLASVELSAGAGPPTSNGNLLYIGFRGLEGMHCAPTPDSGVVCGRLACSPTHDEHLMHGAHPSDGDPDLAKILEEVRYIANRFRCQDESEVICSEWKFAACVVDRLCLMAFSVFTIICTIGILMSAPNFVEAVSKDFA
Chain of Neuronal acetylcholine receptor subunit alpha-7 (Rattus norvegicus) (Q05941 whole entry): as above

For `CN1CCN(CCCn2c(COc3cccc(Cl)c3)nc3ccccc32)CC1`, the 50% effective concentration (EC50) (in general, the concentration needed to bring the measured effect to its halfway point) in assay [1] was determined as 10000 nM. Besides, the Activity in assay [2] was greater than 20%.
With `CN1CCCC1CCn1c(Cc2ccc(Br)cc2)nc2ccccc21` (stereo unspecified), the EC50 in assay [1] was determined as 2700 nM. Also, the result in assay [3] was Active. Also, the Activity in assay [2] was greater than 20%.
On the same counts, the results for `CN(C)CCCn1c(Cc2ccc(Br)cc2)nc2ccccc21` are 2600 nM, “Active” and greater than 20%.
On the same counts, the results for `Cc1ccc2nc(Cc3ccc(Br)cc3)n(CCCN(C)C)c2c1` are 1700 nM, “Active” and greater than 20%.
For `CN1[C@@H]2CC[C@H]1C[C@H](NC(=O)Nc1ccc(Br)cc1)C2`, the 50% effective concentration (EC50) in assay [1] was 200 nM.
On the same count and under the same terms, then `O=C(Nc1ccccc1F)OC1CN2CCC1CC2` (stereo unspecified), with 600 nM.
On to `CN(C)CCCn1c(COc2ccccc2)nc2ccccc21`, for which, in assay [1], the half-maximal effective concentration (EC50) is 2600 nM. For the same compound, in assay [3], the outcome was Active. Further, in assay [2], the Activity is greater than 20%.
